Measured values reported in ChEMBL document CHEMBL5260806, “Hydrogen peroxide activated quinone methide precursors with enhanced DNA cross-linking capability and cytotoxicity towards cancer cells” (Eur J Med Chem, 2017).

Legend:
MDA-MB-468 = assay: Anticancer activity against human MDA-MB-468 cells assessed inhibition of cell growth after 48 hrs by CellTiter-Glo luminescent assay; format: functional, cell-based; conditions: MDA-MB-468, 48 h
In short: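 Cells grown in RPMI 1640 with 5% fetal bovine serum and 2 mM L-glutamine, seeded at 5,000–10,000 cells/well in 384-well plates, preincubated 2–3 h at 37°C, 5% CO2. DMSO stocks (20 mM) serially diluted 2-fold ten times, then added at 1:100. Exposure 48 h at 37°C. Viability read by CellTiter-Glo luminescence after 10 min at room temperature; IC50 derived.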

SW-620 = assay: Anticancer activity against human SW620 cells assessed as cell growth inhibition incubated for 48 hrs by sulforhodamine B assay; format: functional
DNA = assay: Induction of [32P]-labeled 49-mer oligonucleotide duplex DNA 25 (unknown origin) interstrand cross-linking at 2 mM for 24 hrs without H2O2 by PAGE; format: functional
HOP-62 [1] = assay: Anticancer activity against human HOP-62 cells assessed as cell growth inhibition at 10 uM incubated for 48 hrs by sulforhodamine B assay; format: functional; conditions: read-out: GI
In short: (§1)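 NCI-60 screen: cell lines grown in RPMI 1640 with 5% FBS and 2 mM L-glutamine, plated in 96-well plates at 5,000–40,000 cells/well depending on doubling time. Each line has one single-dose arm at 10 µM and one dose-response arm giving GI50.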

U-251 [2] = assay: Anticancer activity against human U-251 cells assessed as cell growth inhibition incubated for 48 hrs by sulforhodamine B assay; format: functional
HCT-15 = assay: Anticancer activity against human HCT-15 cells assessed as cell growth inhibition at 10 uM incubated for 48 hrs by sulforhodamine B assay; format: functional; conditions: read-out: GI; in short: as §1
HT-29 = assay: Anticancer activity against human HT-29 cells assessed as cell growth inhibition incubated for 48 hrs by sulforhodamine B assay; format: functional; in short: as §1
UACC-257 = assay: Anticancer activity against human UACC-257 cells assessed as cell growth inhibition at 10 uM incubated for 48 hrs by sulforhodamine B assay; format: functional; conditions: read-out: GI
SNB-75 = assay: Anticancer activity against human SNB-75 cells assessed as cell growth inhibition at 10 uM incubated for 48 hrs by sulforhodamine B assay; format: functional; conditions: read-out: GI
Malme-3M [3] = assay: Anticancer activity against human Malme-3M cells assessed as cell growth inhibition incubated for 48 hrs by sulforhodamine B assay; format: functional
In short: (§2)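 NCI DTP 60-cell-line screen run at National Cancer Institute. Cells grown in RPMI 1640 with 5% fetal bovine serum and 2 mM L-glutamine, seeded at 5,000–40,000 cells/well depending on doubling time. Single-dose screen at 10 µM gives growth percentage; dose-response series gives GI50.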

Malme-3M [4] = assay: Anticancer activity against human Malme-3M cells assessed as cell growth inhibition at 10 uM incubated for 48 hrs by sulforhodamine B assay; format: functional; conditions: read-out: GI; in short: as §2
SF-268 = assay: Anticancer activity against human SF-268 cells assessed as cell growth inhibition incubated for 48 hrs by sulforhodamine B assay; format: functional; in short: as §2
SF-539 = assay: Anticancer activity against human SF-539 cells assessed as cell growth inhibition at 10 uM incubated for 48 hrs by sulforhodamine B assay; format: functional; conditions: read-out: GI; in short: as §2
BT-549 = assay: Anticancer activity against human BT-549 cells assessed as cell growth inhibition incubated for 48 hrs by sulforhodamine B assay; format: functional; in short: as §1
SK-MEL-28 = assay: Anticancer activity against human SK-MEL-28 cells assessed as cell growth inhibition at 10 uM incubated for 48 hrs by sulforhodamine B assay; format: functional; conditions: read-out: GI; in short: as §2
OVCAR-8 = assay: Anticancer activity against human OVCAR-8 cells assessed as cell growth inhibition at 10 uM incubated for 48 hrs by sulforhodamine B assay; format: functional; conditions: read-out: GI; in short: as §2
HOP-92 = assay: Anticancer activity against human HOP-92 cells assessed as cell growth inhibition incubated for 48 hrs by sulforhodamine B assay; format: functional; in short: as §1
CCRF-CEM = assay: Anticancer activity against human CCRF-CEM cells assessed as cell growth inhibition at 10 uM incubated for 48 hrs by sulforhodamine B assay; format: functional; conditions: read-out: GI; in short: as §1
HOP-62 [5] = assay: Anticancer activity against human HOP-62 cells assessed as cell growth inhibition incubated for 48 hrs by sulforhodamine B assay; format: functional; in short: as §1
U-251 [6] = assay: Anticancer activity against human U-251 cells assessed as cell growth inhibition at 10 uM incubated for 48 hrs by sulforhodamine B assay; format: functional; conditions: read-out: GI
OVCAR-5 = assay: Anticancer activity against human OVCAR-5 cells assessed as cell growth inhibition incubated for 48 hrs by sulforhodamine B assay; format: functional; in short: as §2
SR = assay: Anticancer activity against human SR cells assessed as cell growth inhibition at 10 uM incubated for 48 hrs by sulforhodamine B assay; format: functional; conditions: read-out: GI
DU-145 = assay: Anticancer activity against human DU-145 cells assessed as cell growth inhibition incubated for 48 hrs by sulforhodamine B assay; format: functional; in short: as §1
M14 = assay: Anticancer activity against human M14 cells assessed as cell growth inhibition incubated for 48 hrs by sulforhodamine B assay; format: functional; in short: as §1

- IC50 (MDA-MB-468): 9 µM
- GI50 (SW-620): 2 µM
- GI50 (U-251 [2]): 2 µM
- GI50 (HT-29): 2 µM
- GI50 (BT-549): 2 µM
- GI50 (OVCAR-5): 2 µM
- GI50 (DU-145): 2 µM
SMILES: COc1cc(CBr)c(B2OC(C)(C)C(C)(C)O2)c(CBr)c1
- Activity (DNA): 0%
- inhibition of growth at 10 µM (HOP-62 [1]): < 50%
- inhibition of growth at 10 µM (HCT-15): < 50%
- inhibition of growth at 10 µM (UACC-257): < 50%
- inhibition of growth at 10 µM (SNB-75): < 50%
- GI50 (Malme-3M [3]): 2 µM
- inhibition of growth at 10 µM (Malme-3M [4]): < 50%
- GI50 (SF-268): 2 µM
- inhibition of growth at 10 µM (SF-539): < 50%
- inhibition of growth at 10 µM (SK-MEL-28): < 50%
- inhibition of growth at 10 µM (OVCAR-8): < 50%
- GI50 (HOP-92): 2 µM
- inhibition of growth at 10 µM (CCRF-CEM): < 50%
- GI50 (HOP-62 [5]): 2 µM
- inhibition of growth at 10 µM (U-251 [6]): < 50%
- inhibition of growth at 10 µM (SR): < 50%
- GI50 (M14): 2 µM
